IC50 data for 13 compounds are collected here from ChEMBL document CHEMBL1123327, “Ribose as the preferential target for the oxidized form of elliptinium acetate in ribonucleos(t)ides. Biological activities of the resulting adducts” (1986).

For this experiment, the system named is L1210. Put plainly: Cytotoxicity was determined in vitro in murine leukemia L1210 Cells. The experiment is classed as functional. The settings on record: Mus musculus, read-out: ID50 (the source's name). An outline of the steps: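 Growth inhibition of murine leukemia L1210 cells cultured in vitro. Cells were exposed to the adducts for 48 h and then counted. ID50 is the drug concentration that cuts cell number by 50% relative to untreated control.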

For the compound `Cc1c2cc[n+](C)cc2c(C)c2c3c([nH]c12)C=CC(=O)[C@@]31O[C@@H]2[C@H](O1)[C@@H](CO)O[C@H]2n1cnc2c(O)nc(N)nc21`, the IC50 was 800 nM.

Regarding `Cc1c2cc[n+](C)cc2c(C)c2c3c([nH]c12)C=CC(=O)[C@@]31O[C@@H]2[C@H](O1)[C@@H](CO)O[C@H]2n1ccc(=O)[nH]c1=O`, the IC50 is greater than 3000 nM. In the case of `Cc1c2cc[n+](C)cc2c(C)c2c3c([nH]c12)C=CC(=O)[C@@]31O[C@@H]2[C@H](O1)[C@@H](COP(=O)(O)O)O[C@H]2n1cnc2c(O)nc(N)nc21`, the IC50 was greater than 1000 nM. Turning to `Cc1c2cc[n+](C)cc2c(C)c2c3c([nH]c12)C=CC(=O)[C@@]31O[C@@H]2[C@H](O1)[C@@H](COP(=O)(O)O)O[C@H]2n1cnc2c(N)ncnc21`, the IC50 is greater than 800 nM. On to `Cc1c2cc[n+](C)cc2c(C)c2c3c([nH]c12)C=CC(=O)[C@@]31O[C@@H]2[C@H](O1)[C@@H](CO)O[C@H]2n1cnc2c(N)ncnc21`, for which the IC50 is 800 nM.

For the compound `Cc1c2cc[n+](C)cc2c(C)c2c3c([nH]c12)C=CC(=O)[C@@]31O[C@@H]2[C@H](O1)[C@@H](COP(=O)(O)O)O[C@H]2n1ccc(=O)[nH]c1=O`, the IC50 worked out at 1100 nM. `Cc1c2cc[n+](C)cc2c(C)c2c3c([nH]c12)C=CC(=O)[C@@]31O[C@@H]2[C@H](O1)[C@@H](CO)O[C@H]2n1ncc(=O)[nH]c1=O`: the IC50 is greater than 3000 nM. As for `Cc1c2cc[n+](C)cc2c(C)c2c3c([nH]c12)C=CC(=O)[C@@]31O[C@@H]2[C@H](O1)[C@@H](CO)O[C@H]2n1ccc(N)nc1=O`, the IC50 was determined as 3000 nM. On to `Cc1c2cc[n+](C)cc2c(C)c2c3c([nH]c12)C=CC(=O)[C@@]31O[C@@H]2[C@H](O1)[C@@H](COP(=O)(O)O)O[C@H]2n1ccc(N)nc1=O`, for which the IC50 was 12800 nM. Consider `O=c1cnn([C@@H]2O[C@H](CO)[C@@H](O)[C@H]2O)c(=O)[nH]1` [6-AZAURIDINE], for which the IC50 came to 570 nM. As for `Cc1c2cc[n+](C)cc2c(C)c2c1[nH]c1ccc(O)cc12` [ELLIPTINIUM ACETATE], the IC50 came out at 120 nM.

On to `Nc1nc2[nH]cnc2c(=S)[nH]1` [THIOGUANINE], for which the IC50 came out at 70 nM. `Nc1nc(=S)c2ncn([C@@H]3O[C@H](CO)[C@@H](O)[C@H]3O)c2[nH]1` [THIOGUANOSINE]: the IC50 amounted to 100 nM.
